The source made the active and inactive calls. No cut-off for these calls is given here.
System: U-87 MG
Experiment: Cytotoxicity against human U87 cells assessed as reduction in cell proliferation at 100 uM measured after 48 hrs by trypan blue dye-based cell counting analysis
Format: functional
Conditions: U-87MG ATCC
Outline: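 Trypan blue viability assay. U87 (MEM, 10% FBS) or LN229 (DMEM, 5% FBS) cells were treated for 48hrs. Screening used 100 μM; the dose-response used 100, 75, 50, 25 and 10 μM. Cells were pelleted at 1200 rpm and live/dead cells counted by automated counter. Mortality % was taken relative to the DMSO control, and IC₅₀ derived from the dose-response curve. Cisplatin served as positive control.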

## CC(=O)/C(=N\Nc1ccc([N+](=O)[O-])cc1O)C(=O)c1ccccc1
  Activity: Active

## CC(=O)/C(=N\Nc1cc(S(=O)(=O)O)cc(S(=O)(=O)O)c1O)C(=O)c1ccccc1
  Activity: inactive
